Experimental data from different studies.
Target: Tyrosine-protein kinase Srms (SRMS, Homo sapiens, UniProt Q9H3Y6)

C[C@@H](c1ccc(-n2cnc3c(N)ncnc32)cc1)N1CCc2nn(C)c(Cc3ccccc3)c2C1=O
remaining binding (binding, competition with immobilised ligand; 0.1 µM): 44%

CSc1cccnc1N1CCN(Cc2nc3ccccc3[nH]2)CC1
remaining binding (cell-free assay, competition with immobilised ligand; 1 µM): 100%

C[C@H]1CCN(c2nccc(-c3cnn4ncccc34)n2)C1
remaining binding (binding; 1 µM): 71%

COc1cnc(Nc2cccc(S(N)(=O)=O)c2)nc1N1CCN(c2ccccc2)C(=O)C1
remaining binding (binding, competition with immobilised ligand; 1 µM): 90%

CC(C)(O)c1cncc(-c2nc3ccc(F)cc3n2C2CC2)c1
remaining binding (cell-free assay, competition with immobilised ligand; 1 µM): 100%

c1cncc(-c2cccc(Nc3nccc(NC4CCCCC4)n3)c2)c1
remaining binding (binding, competition with immobilised ligand; 10 µM): 71%

O=C(NCCCN1CCOCC1)c1ccc(Nc2nccc(-c3cc4ccccc4s3)n2)cc1
remaining binding (binding, competition with immobilised ligand; 1 µM): 100%

FC(F)(F)Oc1cccc(-c2cnc3ccc(-c4ccncc4)nn23)c1
remaining binding (cell-free assay, competition with immobilised ligand; 5 µM): 65%

CNC(=O)[C@@H]1CC[C@@H](n2c(-c3ccc4cnccc4c3)nc3ccc(C(=O)NCc4cccc(C(N)=O)c4)cc32)C1
remaining binding (binding, competition with immobilised ligand; 1 µM): 97%

CC1CCCN1c1nccc(-c2cnn3ncccc23)n1 (stereo not shown)
remaining binding (binding; 1 µM): 100%

CCN1CCN(Cc2ccc(C(=O)Nc3ccc(C)c(Oc4ccc5c(c4)CC(=O)N5)c3)cc2C(F)(F)F)CC1
remaining binding (binding, competition with immobilised ligand; 1 µM): 100%

CN([C@@H]1CCc2c(CC(=O)O)c3ccccc3n2C1)S(=O)(=O)c1ccc(F)cc1
remaining binding (cell-free assay, competition with immobilised ligand; 1 µM): 81%

N[C@@H]1CCN(c2nccc(-c3cnn4ncccc34)n2)C1
remaining binding (binding; 1 µM): 100%

O=C(Nc1cccnn1)N1CCC(=Cc2cccc(Oc3ccc(C(F)(F)F)cn3)c2)CC1
remaining binding (cell-free assay, competition with immobilised ligand; 1 µM): 95%

O=C(c1ccc(Nc2ncc(Cl)c(-c3ccc(Cl)s3)n2)cc1)N1CCC(N2CCCC2)CC1
remaining binding (binding, competition with immobilised ligand; 1 µM): 98%

CN(C)c1nccc(-c2cnc3ncccn23)n1
remaining binding (binding; 1 µM): 63%

CS(=O)(=O)NCC[C@H](NC(=O)c1cncc2c1cnn2-c1ccc(F)cc1)c1ccnc(S(C)(=O)=O)c1
remaining binding (cell-free assay, competition with immobilised ligand; 1 µM): 83%

Cc1cnc(Nc2ccc(C(=O)N3CCC(N4CCCC4)CC3)cc2)nc1-c1cc2ccccc2s1
remaining binding (binding, competition with immobilised ligand; 1 µM): 68%

CN(CCCC(F)(F)F)c1nccc(-c2cnn3ncccc23)n1
remaining binding (binding; 1 µM): 100%

O=C(Nc1c[nH]nc1C(=O)NC1CCNCC1)c1cc(F)cc(F)c1
remaining binding (binding, competition with immobilised ligand; 1 µM): 84%

c1cnn2ncc(-c3ccnc(N4CCC45COC5)n3)c2c1
remaining binding (binding; 1 µM): 70%

CCOCCn1cc(C(=O)Nc2ccc(-n3nc(-c4cccnc4)cc3C(F)(F)F)cn2)ccc1=O
remaining binding (cell-free assay, competition with immobilised ligand; 1 µM): 79%
